Rows were chosen to be rich in hits. Some 1.9% of all compounds tested hit in one or more screens of this group.
EBNA-1 inhibitor: EBNA-1 DNA-binding inhibitors, primary screen, biochemical, fluorescence polarization. inhibition, % at 14.8 µM. hit rate 0.34% among 300,000. AID 1950, 2009; in the data active = inhibition above about 28%
HCV NS3 hel inh: inhibitors of HCV NS3 helicase, primary screen, biochemical, Cy5 molecular beacon fluorescence. NS3 helicase DNA unwinding. hit rate 0.56% among 290,000. Hepatitis C virus NS3 helicase. inhibition, % at 10.9 µM. AID 1800, 2009;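 active = inhibition above the mean of all tested compounds plus 3 SD, set per campaign, cut at about 35% in these data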
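System: Hepatitis C virus NS3 helicase domain fragment enzyme | Reagent: Annealed dual-labelled DNA beacon duplex, ATP-started | Compound dosing: 10.9 µM single point, 0.8% DMSO | Incubation: 1 h reaction at 25 °C, ATP-initiated | Technique: Cy5 fluorescence | Evaluation: Percent inhibition from t60/t0 fluorescence ratio | Benchmarks: Low DMSO, high thioflavine S at 110 µM | Replication: Singlicate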
PP1 inh: PP1-alpha phosphatase inhibitors, primary screen, counter-screen for PP5 inhibitor project, biochemical, fluorescence, OMFP substrate, single point; hit rate 0.9% among 320,000; AID 2235, 2010; inhibition, % at 6.7 µM; purified PP1alpha;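 active = inhibition above the mean inhibition of all tested compounds plus 3 SD, computed separately for each screening campaign, cut at about 15% in these data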
Target sequence (P62136 whole entry, looked up): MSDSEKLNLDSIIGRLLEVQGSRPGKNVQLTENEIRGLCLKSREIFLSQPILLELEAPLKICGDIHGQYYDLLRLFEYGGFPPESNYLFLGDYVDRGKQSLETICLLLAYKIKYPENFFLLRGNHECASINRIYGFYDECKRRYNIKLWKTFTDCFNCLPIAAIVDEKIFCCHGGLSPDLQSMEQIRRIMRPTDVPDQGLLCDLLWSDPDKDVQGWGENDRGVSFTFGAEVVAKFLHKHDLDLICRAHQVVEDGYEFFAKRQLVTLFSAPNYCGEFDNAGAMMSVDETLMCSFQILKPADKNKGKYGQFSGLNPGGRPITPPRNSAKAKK
HCV core dimer: inhibitors of HCV core protein dimerization, primary screen, biochemical, TR-FRET, high-throughput; TR-FRET GST/Flag-core106 dimerization, 1536-well; inhibition, % at 5 µM; hit rate 0.33% among 300,000;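 active = inhibition above the mean of all tested compounds plus 3 SD, set per screening campaign, cut at about 45% in these data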
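Assay system – GST-tagged and Flag-tagged HCV core protein residues 1-106 · Quantity – core106 proteins, GST 13.5 nM and Flag 17 nM · Benchmarks – unlabelled core106 and no-GST-core106 wells · Read-out basis – percent inhibition of core106 dimerization signal · Detection – time-resolved FRET, ex 340 nm, em 617 and 671 nm · Schedule – 4 h at 22.5 °C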
ZTA counter: ZTA (EBV) inhibition in EBNA-1 counter-screen; P03206; ZTA-DNA binding, fluorescence polarization; inhibition, % at 11 µM; hit rate 0.15% among 320,000; AID 2234; in the data active = inhibition above about 33%
Zta DNA confirm: EBV Zta binding to ZRE DNA, inhibitors, confirmation, biochemical, fluorescence polarization, triplicate. hit rate 30% among 320. inhibition, % at 11.1 µM. AID 2361, 2010. shares compounds with ZTA counter;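 active = mean inhibition across triplicate runs above the hit threshold derived for the original primary screen, cut at about 33% in these data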
EBNA-1 counter: EBNA-1 DNA-binding inhibition, counter-screen for ZTA inhibitor project, biochemical, fluorescence polarization. shares compounds with ZTA counter. inhibition, % at 14.8 µM. 320 tested, under 10 active. AID 2362, 2010; call rule not given here
Of the large screens only hits and unclear results are named; the others gave an inactive call (follow-up assays come after a bar, where shown).

COCCNc1nc2c(-c3cccc(C(F)(F)F)c3)nnn2c2ccccc12	none
CCc1nnc(NS(=O)(=O)c2ccc(NC(=O)c3cccc([N+](=O)[O-])c3)cc2)s1	none
O=C(CCN1C(=O)/C(=C\c2ccco2)SC1=S)Nc1ccc(C(=O)O)c(O)c1	ZTA counter 44 | Zta DNA confirm inactive | EBNA-1 counter inactive
COc1cc(NC(=O)C2=C(N3CCOCC3)/C(=C\c3ccc(N(C)C)cc3)CCC2)cc(OC)c1OC	ZTA counter 100 | Zta DNA confirm inactive | EBNA-1 counter inactive
COCCNC(=O)c1cc(-c2ccccc2)nn1CC1CC(c2cccnc2)=NO1 (stereo not given)	ZTA counter active (no result: HCV NS3 hel inh) | Zta DNA confirm inactive | EBNA-1 counter inactive
O=C(NCC1CC1)c1cc(-c2ccccc2)nn1CC1CC(c2cccnc2)=NO1 (stereo not given)	none (no result: HCV NS3 hel inh)
CCOC1(OCC)N=C(N)C2(C#N)C(c3cccc(OC)c3OC)C12C#N (stereo not given)	none
CCOC(=O)C1(Cc2ccccc2)CCN(Cc2cccn2-c2nccs2)CC1	ZTA counter 34 | Zta DNA confirm inactive | EBNA-1 counter inactive
COC/C=C/C1=CC2=CC(=O)C(C)(OC(=O)c3cnc4ccccc4n3)C(=O)C2=CN1CC1CC1 (stereo not given)	none (no result: HCV NS3 hel inh)
Cc1ccc(S(=O)(=O)/N=C2\C=C(Nc3cccc(C(=O)O)c3)C(=O)c3ccccc32)cc1	ZTA counter 33 | Zta DNA confirm 36 | EBNA-1 counter inactive
NC(=O)c1ccc(NC(=O)CSc2nnc(-c3ccc4c(c3)OCO4)o2)cc1	ZTA counter 35 (no result: EBNA-1 inhibitor, HCV NS3 hel inh, HCV core dimer) | Zta DNA confirm inactive | EBNA-1 counter inactive
Cc1ccc(S(=O)(=O)/N=C2/NC(=O)/C(=C/c3cc([N+](=O)[O-])ccc3O)S2)cc1	ZTA counter 34 | Zta DNA confirm 41 | EBNA-1 counter inactive
CC1=NN(c2ccccc2)C(=O)/C1=C\C=C\c1ccccc1	none
Nc1cc2nsnc2cc1Br	ZTA counter 68 | Zta DNA confirm inactive | EBNA-1 counter inactive
COC(=O)C1=C(C)N(Cc2ccccc2)C(=NCCc2cccnc2)N[C@H]1c1ccccc1	none
CCc1ccc(C(C)NC(=O)c2ccncc2)cc1 (stereo not given)	ZTA counter 114 | Zta DNA confirm inactive | EBNA-1 counter inactive
NC(=O)CSc1nc2sc3c(c2c2ncnn12)CCCC3	ZTA counter 38 | Zta DNA confirm inactive | EBNA-1 counter inactive
Cc1ccc(S(=O)(=O)/N=C2/C=C(Sc3ncn[nH]3)C(=O)c3ccccc32)cc1	ZTA counter 41 | Zta DNA confirm 75 | EBNA-1 counter inactive
O=C(Nc1ccccc1)c1oc2ccccc2c1NC(=O)C1CC1	none
Cc1cccc(CN2C(=O)/C(=C\c3ccc(C(=O)NCCCN4CCN(C)CC4)cc3)Oc3ccccc32)c1	ZTA counter 70 | Zta DNA confirm 50 | EBNA-1 counter inactive
O=C(O)CN1C(=O)/C(=C\c2cccc(OCc3ccc(Cl)cc3)c2)SC1=S	none
Cn1c(=O)[nH]c2c(Cl)nccc21	none
CCCNC(=O)CN1CCC(c2nc3ccccc3[nH]2)CC1	none
COC(=O)CCC(=O)OC1(C)C(=O)C2=CN(Cc3ccc(OC)cc3)C(c3ccc(OC)cc3)=CC2=C(Br)C1=O (stereo not given)	none (no result: HCV NS3 hel inh)
N#Cc1c(N(CCO)CCO)nc(N)c2c(N)nc3c(c12)CC(=O)N3CC1CCCO1 (stereo not given)	none
O=C(COC(=O)c1ccc(S(=O)(=O)C(F)F)cc1)NC(=O)NC1CCCCC1	none (no result: HCV NS3 hel inh)
O=C1CC(=O)N(Cc2ccco2)C(=S)N1	ZTA counter 55 | Zta DNA confirm inactive | EBNA-1 counter inactive

Compound activity (PubChem BioAssay)
